Compound activity as filed in PubChem BioAssay.
MLL AF4-AF9 inh – MLL-AF4/AF9 protein interaction inhibition. AlphaScreen, biotin-AF4 peptide binding to FLAG-AF9. inhibition, % at 10 µM. actives 0.47% (n = 350,000);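 active = every replicate reaching a set inhibition limit, whatever the replicate mean, cut at about 25% in these data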
RAD54 inh – blocks human RAD54 Holliday junction branch migration | Q92698 | FAM/BHQ fluorescence | inhibition, % at 10.4 µM | actives 0.14% (n = 360,000);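 active = mean normalized replicate activity at least 40 and at least half of replicates scoring 40 or more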;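 note: inhibitors cause a drop in the FAM fluorescence signal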
Target sequence (Q92698 whole entry, looked up): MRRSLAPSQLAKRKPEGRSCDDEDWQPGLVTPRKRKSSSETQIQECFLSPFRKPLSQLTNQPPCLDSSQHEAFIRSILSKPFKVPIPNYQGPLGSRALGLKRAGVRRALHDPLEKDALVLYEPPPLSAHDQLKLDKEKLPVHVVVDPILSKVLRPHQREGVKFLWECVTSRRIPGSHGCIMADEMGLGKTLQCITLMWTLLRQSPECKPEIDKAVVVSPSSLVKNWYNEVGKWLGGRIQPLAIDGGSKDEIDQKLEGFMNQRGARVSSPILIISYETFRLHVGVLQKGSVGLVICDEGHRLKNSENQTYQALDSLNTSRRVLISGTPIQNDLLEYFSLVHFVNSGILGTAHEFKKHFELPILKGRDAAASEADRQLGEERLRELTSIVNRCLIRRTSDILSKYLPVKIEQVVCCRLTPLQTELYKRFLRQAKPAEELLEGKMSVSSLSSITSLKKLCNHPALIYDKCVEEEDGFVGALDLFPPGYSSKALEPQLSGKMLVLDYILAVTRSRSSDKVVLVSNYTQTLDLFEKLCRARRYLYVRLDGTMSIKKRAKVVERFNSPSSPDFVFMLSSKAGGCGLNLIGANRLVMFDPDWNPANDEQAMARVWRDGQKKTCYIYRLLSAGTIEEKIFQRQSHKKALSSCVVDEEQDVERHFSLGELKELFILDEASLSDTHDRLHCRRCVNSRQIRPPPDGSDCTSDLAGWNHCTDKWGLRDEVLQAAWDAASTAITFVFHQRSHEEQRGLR
RAD52 anneal inh – RAD52 (human) annealing inhibition; P43351; recombinant RAD52 DNA annealing, FRET fluorescence; inhibition, % at 18.7 µM; actives 0.46% (n = 360,000);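 active = every replicate showing at least 50% inhibition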
FN deposit inh – fibronectin deposition inhibition | AID 743247 | actives 0.086% (n = 350,000) | inhibition, % at 12.6 µM | AH1F fibroblasts, Alexa488-fibronectin deposition fluorescence, overnight;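 active = mean inhibition across replicates of 30% or more, regardless of how many single replicates reach that level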
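Test system: AH1F fibroblast monolayer depositing Alexa488-labelled fibronectin into matrix. Input: 10000 cells per well. Technique: fluorescence, ex 485 nm, em 525 nm. Buffer or medium: DMEM plus 2% serum, read in PBS. Timing: 1 h cell adhesion before compound, then overnight fibronectin incubation. Compound: single dose, pinned. Read-out basis: inhibition from reduced deposited-fibronectin fluorescence.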
NSD2 inh – NSD2 (human) methyltransferase inhibition; O96028; NSD2 peptide methylation, AlphaScreen, 120 min; inhibition, % at 12.5 µM; actives 0.54% (n = 310,000); AID 743445; in the data active = inhibition above about 50%
Glyco luc inh – N-linked glycosylation inhibition; D54 ERlucT glycosylation luciferase reporter, 24 h; percent of 100 nM tunicamycin response; reporter increase, % at 12.5 µM; actives 0.23% (n = 360,000);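 active = mean luciferase reporter signal, scaled so untreated is 0 and the glycosylation-blocking control 100, at or above a set limit in every replicate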;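 note: luciferase carries N-glycosylation sites so blocking glycosylation raises the light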
Of the large screens only hits and unclear results are named; the others gave an inactive call; ! = a repeat was not active. Sampled rows, rich in hits. Any-hit rate of the full collection: about 1.2%.

Nc1c(C(=O)NCc2ccco2)nnn1Cc1ccccc1	FN deposit inh 30 (no result: MLL AF4-AF9 inh, RAD52 anneal inh)
COc1ccc(NC(=O)Nc2ccc3c(c2)C(=O)N([C@@H](C)CO)C[C@@H](C)[C@@H](CN(C)Cc2ccccc2)OCCCC[C@@H](C)O3)cc1	RAD52 anneal inh 53 (no result: NSD2 inh, Glyco luc inh)
CC(=O)N(C)C1=C(N2CCOCC2)C(=O)c2ccccc2C1=O	NSD2 inh 97.6 (no result: MLL AF4-AF9 inh, RAD54 inh, RAD52 anneal inh, FN deposit inh)
CNC[C@@H]1Oc2ccc(NS(=O)(=O)c3cn(C)cn3)cc2CC(=O)N([C@H](C)CO)C[C@@H]1C	none (no result: NSD2 inh, Glyco luc inh)
COc1c(Cl)cc(C(=O)NN)cc1Cl	none (no result: RAD54 inh)
CC(=O)c1cccc(NC(=O)CSc2ncc(C(=O)Nc3ccccc3)c(=O)n2C)c1	Glyco luc inh 30
COc1ccc(CN(C)C[C@H]2OCCCC[C@@H](C)Oc3ccc(NC(=O)Nc4cccc5ccccc45)cc3C(=O)N([C@@H](C)CO)C[C@@H]2C)cc1	none (no result: FN deposit inh, NSD2 inh, Glyco luc inh)
O=C1c2ccccc2-c2onc3ccc(N4CCCC4)c1c23	MLL AF4-AF9 inh 28 (no result: RAD54 inh)
O=C1CCCN1CCCNc1nc(NCc2ccccc2)nc2ccsc12	Glyco luc inh 38
CC(=O)N1N=C(c2ccc(Cl)cc2)CC1c1ccc([N+](=O)[O-])cc1 (centres undefined)	none
Cc1ccc(Nc2nc(N3CCOCC3)nc(N3CCOCC3)n2)cc1	none (no result: MLL AF4-AF9 inh, RAD52 anneal inh)
O=C(C[C@H]1C=C[C@@H](NC(=O)C2CCC2)[C@H](CO)O1)NCCCN1CCOCC1	none (no result: NSD2 inh, Glyco luc inh)
CCC(=O)N1CC[C@H]2[C@H](CO)Nc3ccc(C#Cc4ccc(OC)cc4)cc3[C@H]21	MLL AF4-AF9 inh 26 (no result: RAD54 inh, NSD2 inh, Glyco luc inh)
CCOCCCNC(=O)/C(C#N)=C/c1cc(Br)c(O)c(Br)c1	Glyco luc inh 30 (no result: MLL AF4-AF9 inh, RAD52 anneal inh, FN deposit inh, NSD2 inh)
Cc1cc(Cl)ccc1-c1cc2nc(NCCCN(C)C)n(C)c(=O)c2s1	none
O=C(C[C@H]1CC[C@H]2[C@@H](COC[C@@H](O)CN2C(=O)c2cnccn2)O1)NCc1ccc(F)cc1	none (no result: NSD2 inh, Glyco luc inh)
Cc1ccccc1S(=O)(=O)N1C[C@@H]2N[C@H](C1)C2c1ccc(/C=C/c2ccccc2)cc1 (some centres undefined)	none (no result: MLL AF4-AF9 inh, RAD54 inh, RAD52 anneal inh, NSD2 inh, Glyco luc inh)
Cc1ccc2sc(N(CCCN(C)C)C(=O)c3ccc(S(=O)(=O)N(C)C)cc3)nc2c1C	none (no result: RAD54 inh)
CO[C@H]1O[C@H](CO)[C@@H](OC(=O)Nc2ccccc2)[C@H](OC(=O)Nc2ccc3c(c2)OCO3)[C@@H]1OC(=O)Nc1ccc2c(c1)OCO2	MLL AF4-AF9 inh 27.1 (no result: FN deposit inh, NSD2 inh, Glyco luc inh)
CCOC(=O)c1ccc(NC(=O)c2nc(S(=O)(=O)Cc3ccccc3)ncc2Cl)cc1	FN deposit inh 47 (no result: NSD2 inh)
CCCCn1c(SCc2c(C)noc2C)nc2cc(S(N)(=O)=O)ccc21	Glyco luc inh 40 (no result: MLL AF4-AF9 inh, RAD52 anneal inh, FN deposit inh)
CN(CC(=O)Nc1ccccc1Cl)C(=O)COC(=O)c1cccs1	none
COc1ccc(-n2c(C)cc(/C=C/c3nc(O)c([N+](=O)[O-])c(=O)[nH]3)c2C)cc1	none (no result: RAD54 inh, FN deposit inh)
Cc1noc(C)c1NC(=O)N(C)C[C@@H]1Oc2cc(C#CCC(C)C)ccc2S(=O)(=O)N([C@H](C)CO)C[C@H]1C	MLL AF4-AF9 inh 30 (no result: FN deposit inh, NSD2 inh, Glyco luc inh)
Cc1ccc(/C=C/c2ccc3cccc(O)c3n2)s1	MLL AF4-AF9 inh 42
Cc1cc(NC(=O)CSCc2ccc([N+](=O)[O-])cc2)no1	NSD2 inh 142.7 (no result: RAD54 inh)
CCC(C)(C)c1ccc(OCCCC[n+]2ccc(C)cc2)c(C(C)(C)CC)c1	none (no result: MLL AF4-AF9 inh, RAD54 inh, RAD52 anneal inh, Glyco luc inh)
Cc1cccc(-c2ccc(C3[C@@H]4CN(C(=O)Nc5ccc(F)cc5)C[C@H]3N4)cc2)c1 (some centres undefined)	RAD52 anneal inh 60! (no result: RAD54 inh, NSD2 inh, Glyco luc inh)
O=C(COc1ccccc1CNCc1ccccc1)Nc1ccccc1	Glyco luc inh 46.9 (no result: MLL AF4-AF9 inh, RAD54 inh, RAD52 anneal inh)
COc1ccc(S(=O)(=O)N2CCCCC2)cc1NC(=O)c1[nH]c(C)c(C(C)=O)c1C	Glyco luc inh 55 (no result: MLL AF4-AF9 inh, RAD52 anneal inh, FN deposit inh, NSD2 inh)
O=C(C[C@@H]1CC[C@H]2[C@@H](COC[C@@H](O)CN2C(=O)Nc2ccccc2)O1)NC1Cc2ccccc2C1	none (no result: NSD2 inh, Glyco luc inh)
OCCCn1c(-c2ccccc2)csc1=Nc1ccccc1	MLL AF4-AF9 inh 44.5
